Assay results from different studies.
Each line is one published result; the experiments were not run side by side.
Target: Serine/threonine-protein kinase pim-1 (PIM1, Homo sapiens, UniProt P11309)

With `FC(F)(F)Oc1cccc(-c2cnc3ccc(-c4ccncc4)nn23)c1` the remaining binding was 23% (cell-free assay; competition with immobilised ligand; 5 µM).
With `Nc1cnc(N2CCc3cc(S(=O)(=O)Nc4c(F)cc(Cl)cc4F)cc(N4CCCC4=O)c32)nc1` the remaining binding was 88% (cell-free assay; competition with immobilised ligand; 1 µM).
The remaining binding of `CNC(=O)[C@@H]1CC[C@@H](n2c(-c3ccc4cnccc4c3)nc3ccc(C(=O)NCc4cccc(C(N)=O)c4)cc32)C1` is reported as 100% (binding; competition with immobilised ligand; 1 µM).
With `CN(CCCC(F)(F)F)c1nccc(-c2cnn3ncccc23)n1` the remaining binding was 98% (binding; 1 µM).
`CNC(=O)Nc1ccc2c(c1)CC[C@@]21OC(=O)N(CC(=O)N(Cc2ccc(F)cc2)[C@@H](C)C(F)(F)F)C1=O` gave a remaining binding of 100% (cell-free assay; competition with immobilised ligand; 1 µM).
For `COc1cnc(Nc2cccc(S(N)(=O)=O)c2)nc1N1CCN(c2ccccc2)CC1`, the remaining binding was 95% (binding; competition with immobilised ligand; 1 µM).
`COc1ccnn2ncc(-c3ccnc(N(C)C)n3)c12` gave a remaining binding of 74% (binding; 1 µM).
With `C[C@H](c1ccc(F)cc1)N(Cc1cccc(C(=O)O)c1)C(=O)c1cnc2ccccc2c1` the remaining binding was 100% (cell-free assay; competition with immobilised ligand; 1 µM).
`N[C@H]1CCN(c2nccc(-c3cnn4ncccc34)n2)C1` gave a remaining binding of 99% (binding; 1 µM).
With `O=C(O)c1cc(-c2ccc(C3CCNCC3)cc2)c2ccc(-c3ccc(C(F)(F)F)cc3)cc2c1` the remaining binding was 100% (cell-free assay; competition with immobilised ligand; 1 µM).
The remaining binding of `CN(C)c1ncc(F)c(-c2cnn3ncccc23)n1` is reported as 82% (binding; 1 µM).
`c1cncc(-c2cccc(Nc3nccc(NC4CCCCC4)n3)c2)c1` has a remaining binding of 42% (binding; competition with immobilised ligand; 10 µM).
For `F[C@@H]1CCN(c2nccc(-c3cnn4ncccc34)n2)C1`, the remaining binding was 100% (binding; 1 µM).
`O=C(Nc1c[nH]nc1C(=O)NC1CCNCC1)c1cc(F)cc(F)c1` gave a remaining binding of 100% (binding; competition with immobilised ligand; 1 µM).
`FC(F)(F)c1ccc2c(c1)nc(-c1cccnc1)n2C1CC1` gave a remaining binding of 94% (cell-free assay; competition with immobilised ligand; 1 µM).
The remaining binding of `O=C(c1ccc(Nc2ncc(Cl)c(-c3cc4ccccc4s3)n2)cc1)N1CCC(N2CCCC2)CC1` is reported as 84% (binding; competition with immobilised ligand; 1 µM).
`c1cnn2ncc(-c3ccnc(N4CCC45COC5)n3)c2c1` gave a remaining binding of 71% (binding; 1 µM).
`C[C@@H]1CN(c2ccc3ncc(-c4ccc5[nH]nc(C6CC6)c5c4)n3n2)C[C@H](C)O1` has a remaining binding of 66% (binding; competition with immobilised ligand; 50 nM).
`C[C@@H]1CCN(c2nccc(-c3cnn4ncccc34)n2)C1` has a remaining binding of 84% (binding; 1 µM).
With `O=C(c1ccc(Nc2nccc(-c3cc4ccccc4s3)n2)cc1)N1CCC(N2CCCC2)CC1` the remaining binding was 75% (binding; competition with immobilised ligand; 1 µM).
`Cc1cc(-n2nc(Cc3cc(F)cc(C(F)(F)F)c3)nc2C)ccc1C(N)=O` has a remaining binding of 100% (cell-free assay; competition with immobilised ligand; 1 µM).
`CC(C)(C)c1ccc(-c2nc(CBr)nn2-c2cccc(O)c2)cc1` has a remaining binding of 90% (cell-free assay; competition with immobilised ligand; 10 µM).
`O=C1NC(c2ccccn2)Sc2ccccc21` (centres unmarked) gave a remaining binding of 82% (cell-free assay; competition with immobilised ligand; 1 µM).
With `O=C(c1ccc(Nc2ncc(Cl)c(-c3ccc(Cl)s3)n2)cc1)N1CCC(N2CCCC2)CC1` the remaining binding was 87% (binding; competition with immobilised ligand; 1 µM).
`CCC(=N\O)/C(C)=C/c1ccc(F)cc1` has a remaining binding of 85% (cell-free assay; competition with immobilised ligand; 1 µM).
With `N#Cc1ccccc1CSc1nnc2c(n1)[nH]c1ccccc12` the remaining binding was 90% (binding; competition with immobilised ligand; 10 µM).
